Screening data as filed in PubChem BioAssay.
Rows were chosen to be rich in hits. Some 2.5% of all compounds tested hit in one or more screens of this group.
MC4R barr agon: MC4R agonists recruiting beta-arrestin, primary screen, cell-based, luminescence, agonist arm of biased-ligand search | activation, % at 8.9 µM | U2OS MC4R beta-arrestin complementation; percent of melanotan II response, DMSO zero | Melanocortin receptor 4 (Homo sapiens), P32245 | 360,000 tested, 0.98% active | AID 540308, 2011;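 active = activation above a per-plate cutoff, the mean activation of sample wells on that plate plus 3 SD, cut at about 8% in these data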
NTR1 agonist: agonists of human NTR1, primary screen, imaging, U2OS cells, beta-arrestin-GFP, high content; 330,000 tested, 0.17% active; Neurotensin receptor type 1 (Homo sapiens), P30989; NTR1-U2OS beta-arrestin-GFP spot imaging, agonist mode; activation, % at 20 µM;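 active = activation at or above 40% of the spot to cytoplasm intensity ratio, with at least 20 cells analyzed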;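 note: 0% = DMSO without peptide and 100% = 100 nM NTR1 peptide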
Target sequence (P30989 whole entry, looked up): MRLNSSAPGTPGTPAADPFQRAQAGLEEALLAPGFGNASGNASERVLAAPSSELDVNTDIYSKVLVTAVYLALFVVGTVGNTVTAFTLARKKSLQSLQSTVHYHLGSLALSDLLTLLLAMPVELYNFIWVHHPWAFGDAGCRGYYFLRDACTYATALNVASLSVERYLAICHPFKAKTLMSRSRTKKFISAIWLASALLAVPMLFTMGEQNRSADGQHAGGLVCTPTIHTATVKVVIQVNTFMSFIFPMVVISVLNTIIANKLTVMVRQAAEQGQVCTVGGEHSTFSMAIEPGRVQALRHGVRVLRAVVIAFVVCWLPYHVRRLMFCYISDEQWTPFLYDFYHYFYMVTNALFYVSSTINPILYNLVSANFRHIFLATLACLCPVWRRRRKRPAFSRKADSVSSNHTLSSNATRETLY
MC4R antagonist: MC4R antagonists of cAMP signaling, primary screen, cell-based, TR-FRET, antagonist arm of biased-ligand search. MC4R-expressing cells, MTII-stimulated cAMP, LANCE TR-FRET. inhibition, % at 6.5 µM. AID 540295, 2011. 360,000 tested, 0.48% active;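 active = inhibition above its plate's cutoff, the mean of tested wells on that plate plus 3 SD, cut at about 29% in these data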;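 note: 0% = Melanotan II alone and 100% = Melanotan II plus saturating MCL0020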
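Material: U2OS-MC4R stable cell line | Reagent: Melanotan II challenge after compound preincubation | Doses: One concentration, 6.5 µM nominal | Incubation: 30-min compound preincubation, 1-h Melanotan II challenge, 1-h detection, room temperature | Signal: TR-FRET cAMP assay | Replicates: One well per compound, no replicates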
A1 inh: caspase 3/7 activation in MEF A1-2A-BIM cells, primary screen, A1 inhibitor project, cell-based, luminescence, HTS. Caspase-Glo 3/7 luminescence, 3 h; percent of clofoctol response, vehicle zero. caspase activation, % (test concentration not listed). 330,000 tested, 0.066% active;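 active = over half of replicate activation scores above 10%, or exactly half above 10 with the replicate mean above 10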
Exocytosis inh: LAMP-1 surface exposure blockers, TALL-104 cells – cell-based, flow cytometry, MLPCN library, primary screen; TALL-104 LAMP-1 surface exposure; cells stimulated with thapsigargin and PMA; inhibition, % at 10 µM; 360,000 tested, 0.66% active;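 active = inhibition above about 55%, limit read from the data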
sPLA2-III inh: human group III sPLA2 inhibitors, primary screen, biochemical, QFRET, BODIPY PC-A2 liposome substrate. QFRET BODIPY PC-A2 liposome hydrolysis, fluorescence. inhibition, % at 12.2 µM. 370,000 tested, 0.56% active. AID 743126, 2013;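 active = inhibition above mean plus 3 SD of compounds lying within the high and low control bounds, cut at about 19% in these data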;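 note: 0% = median of test compound wells and 100% = no enzyme DMSO wells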
sPLA2 confirm: human group III sPLA2 inhibitors, confirmation, biochemical, QFRET, triplicate. shares compounds with sPLA2-III inh. recombinant hGIII-sPLA2, BODIPY PC-A2 QFRET fluorescence. inhibition, % at 12.2 µM. 2,000 tested, 34% active. AID 743280, 2014;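 active = mean inhibition across triplicates above the hit cutoff set in the earlier primary screen, cut at about 19% in these data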;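 note: 0% = enzyme with DMSO and 100% = DMSO wells lacking enzyme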
BODIPY interf: 535nm fluorescence optical interference, confirmation, artefact control for HGIII-sPLA2 inhibitor project, biochemical, QFRET. shares compounds with sPLA2-III inh. BODIPY FL product fluorescence interference. inhibition, % at 12.2 µM. 2,000 tested, 8.5% active;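 active = average inhibition above the solvent-only control mean plus 3 SD, cut at about 6% in these data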;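 note: 0% = DMSO with substrate plus product and 100% = DMSO with substrate alone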
Numbers without * were called inactive.

Results for CCC1Cc2[nH]c(=S)[nH]c(=O)c2C(c2ccc(Cl)cc2)O1 (stereo unspecified) ?
Exocytosis inh: -5.0; sPLA2-III inh: 21.5*; sPLA2 confirm: 0.2; BODIPY interf: -2.0

Results for COC(=O)C1CN(Cc2cn(Cc3ccc(C)cc3)nn2)CCS(=O)(=O)N1Cc1ccc(F)cc1 (stereo unspecified) ?
sPLA2-III inh: -10.6

How did N#Cc1ccccc1Cn1c(=O)n(CCCC(=O)NCc2ccc3c(c2)OCO3)c(=O)c2ccccc21 do in these assays?
MC4R barr agon: -0.8; NTR1 agonist: -0.4; MC4R antagonist: 0.9; A1 inh: 0.9; Exocytosis inh: -3.1; sPLA2-III inh: 20.9*; sPLA2 confirm: -1.9; BODIPY interf: -10.1

Results for Cc1nn(Cc2c(F)c(F)c(F)c(F)c2F)c(C)c1NC(=O)c1ccc(COc2cc(Cl)ccc2Cl)cc1 ?
MC4R barr agon: 3.4; NTR1 agonist: 3.6; MC4R antagonist: 1.0; A1 inh: 1.2; Exocytosis inh: -2.6; sPLA2-III inh: 3.4

How did C=CCc1cccc2cc(C(=O)O)c(=O)oc12 do in these assays?
MC4R barr agon: -1.4; NTR1 agonist: -0.9; MC4R antagonist: 9.6; A1 inh: 0.1; Exocytosis inh: 1.2; sPLA2-III inh: 7.3

How did Cc1ccc(-n2c(SCC(=O)c3ccc(O)c(O)c3)nnc2-c2ccccc2)cc1 do in these assays?
sPLA2-III inh: 17.5

How did CCOC(=O)C1=C(C)NC(=O)NC1c1ccc(N(CC)CC)cc1 (stereo unspecified) do in these assays?
MC4R barr agon: -0.5; NTR1 agonist: 0.5; MC4R antagonist: 3.4; A1 inh: -0.2; Exocytosis inh: -2.3; sPLA2-III inh: 20.0*; sPLA2 confirm: 6.5; BODIPY interf: -4.6

Results for O=C(NCCc1ccccc1)OCc1cn(Cc2ccc(C(F)(F)F)cc2)nn1 ?
sPLA2-III inh: -2.0

How did Oc1ccccc1/C=N/n1c(COc2ccccc2)n[nH]c1=S do in these assays?
MC4R barr agon: -1.9; NTR1 agonist: 0.4; MC4R antagonist: 1.9; A1 inh: -0.1; Exocytosis inh: 2.7; sPLA2-III inh: 23.7*; sPLA2 confirm: 16.1; BODIPY interf: 2.1

What do the screens show for `Cc1ccc(NCCCn2cnc(C(=O)Nc3ccc(C)c(C)c3)n2)cc1C`?
MC4R barr agon: 7.6; MC4R antagonist: 11.3; Exocytosis inh: -0.3; sPLA2-III inh: 4.9

How did Cc1ccccc1NC(=O)Nc1nc(C(N)c2ccccc2)cs1 (stereo unspecified) do in these assays?
MC4R barr agon: 0.1; MC4R antagonist: 3.3; Exocytosis inh: -7.8; sPLA2-III inh: 22.4*; sPLA2 confirm: 1.1; BODIPY interf: -3.0

Results for CC(C)C(N)c1csc(NC(=O)Nc2cccc(Cl)c2)n1 (stereo unspecified) ?
MC4R barr agon: -0.7; MC4R antagonist: -3.4; Exocytosis inh: 1.9; sPLA2-III inh: 22.4*; sPLA2 confirm: 8.4; BODIPY interf: -9.1

How did COc1cc2c(cc1OC)C(c1ccccc1)=NCC2 do in these assays?
MC4R barr agon: 3.2; NTR1 agonist: -1.8; MC4R antagonist: 3.3; A1 inh: 0.4; Exocytosis inh: -0.2; sPLA2-III inh: 26.6*; sPLA2 confirm: 0.1; BODIPY interf: -11.4

What do the screens show for `Cc1ccc2c(c1)c1c3n2CCN(CC#N)C3CCC1` (stereo unspecified)?
MC4R barr agon: -1.1; NTR1 agonist: 1.0; MC4R antagonist: 3.4; A1 inh: 0.7; Exocytosis inh: -5.1; sPLA2-III inh: 21.6*; sPLA2 confirm: 10.8; BODIPY interf: -5.2

What do the screens show for `COc1ccc(C2CC(=O)Nc3cc(OC)c(OC)cc32)cc1` (stereo unspecified)?
MC4R barr agon: -0.7; MC4R antagonist: -2.6; Exocytosis inh: -9.0; sPLA2-III inh: 20.9*; sPLA2 confirm: 1.3; BODIPY interf: -4.1

What do the screens show for `CCC1=NN(C(=O)c2ccccc2[N+](=O)[O-])C(O)(c2ccccc2)C1` (stereo unspecified)?
MC4R barr agon: -0.1; MC4R antagonist: 14.6; Exocytosis inh: -0.9; sPLA2-III inh: 22.7*; sPLA2 confirm: 6.7; BODIPY interf: -1.2

Results for COc1ccc(-c2c(C#N)c(SCC(N)=O)nc3c2CCCC3)cc1 ?
MC4R barr agon: -2.7; NTR1 agonist: 8.5; MC4R antagonist: 4.1; A1 inh: 0.6; Exocytosis inh: -0.1; sPLA2-III inh: 19.8*; sPLA2 confirm: 19.6*; BODIPY interf: -6.8

What do the screens show for `O=C(CSc1nnc(-c2ccccc2)n1-c1ccccc1)NN=Cc1ccc(-c2ccccc2)cc1`?
sPLA2-III inh: 5.3

How did CCN(CC)c1ccc(NC(=O)COc2ccc(N(C)S(=O)(=O)c3cccs3)cc2)cc1 do in these assays?
MC4R barr agon: -0.7; NTR1 agonist: 2.8; MC4R antagonist: 5.3; A1 inh: -0.4; Exocytosis inh: 3.3; sPLA2-III inh: 2.2

Results for O=C(Cc1cccs1)N(Cc1ccco1)C1(C(=O)NC2CCCCC2)CCCCC1 ?
MC4R barr agon: -0.9; NTR1 agonist: 3.1; MC4R antagonist: 0.2; A1 inh: 0.4; Exocytosis inh: 32.0; sPLA2-III inh: -0.8

Results for CCn1c(COc2ccccc2)nnc1SCC(=O)Nc1ccc(S(=O)(=O)Nc2cc(C)nc(C)n2)cc1 ?
sPLA2-III inh: -13.9

What do the screens show for `CC(C)C[C@H]1COc2cc(Br)ccc2S(=O)(=O)N1Cc1cn(Cc2ccc(Br)cc2)nn1`?
sPLA2-III inh: 5.5
